Measured values as given in ChEMBL document CHEMBL1955779, “Favourable involvement of α2A-adrenoreceptor antagonism in the I₂-imidazoline binding sites-mediated morphine analgesia enhancement” (Bioorg Med Chem, 2012).
Active and inactive are the calls of the source. The calls are words filed in the database; no cut-off is given here.

Tests used:
[1] = Selectivity ratio of I2 imidazoline binding site to alpha2 adrenergic receptor
[2] = Binding affinity to I2 imidazoline binding site
[3] = molecular target: T1, Alpha-2A adrenergic receptor (Homo sapiens, UniProt P08913); assay: Displacement of [3H]RX821002 from human alpha2A adrenergic receptor expressed in CHO cells after 30 mins by scintillation counting; format: cell-based
T1 sequence (P08913 whole entry): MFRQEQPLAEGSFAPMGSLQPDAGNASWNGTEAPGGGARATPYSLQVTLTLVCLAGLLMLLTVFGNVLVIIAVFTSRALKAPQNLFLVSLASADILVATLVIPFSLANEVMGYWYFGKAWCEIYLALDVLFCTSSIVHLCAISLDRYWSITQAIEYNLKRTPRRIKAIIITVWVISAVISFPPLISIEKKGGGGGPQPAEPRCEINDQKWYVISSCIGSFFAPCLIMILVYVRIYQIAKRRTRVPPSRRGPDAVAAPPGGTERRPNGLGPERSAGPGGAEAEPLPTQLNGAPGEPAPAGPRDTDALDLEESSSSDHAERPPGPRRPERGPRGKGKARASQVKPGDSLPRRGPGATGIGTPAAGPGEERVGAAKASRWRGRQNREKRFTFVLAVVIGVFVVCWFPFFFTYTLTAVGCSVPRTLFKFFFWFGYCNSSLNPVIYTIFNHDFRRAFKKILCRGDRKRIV

[4] = molecular target: T2, Alpha-2A adrenergic receptor (Homo sapiens) (UniProt P08913); assay: Antagonist activity at human alpha2A adrenergic receptor expressed in CHO cells assessed as inhibition of clonidine-induced extracellular acidification after 30 mins by cytosensor microphysiometry; format: functional, cell-based
T2 sequence (whole entry): T1 sequence (P08913 whole entry)
How it was run: (§1)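 pKb from cytosensor microphysiometry on CHO cells each expressing one human α2 subtype (α2A, α2B or α2C). Antagonist shift of the clonidine agonist concentration-effect curve was measured. Means ± SEM of three to six separate experiments.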

[5] = molecular target: T3, Alpha-2C adrenergic receptor (Homo sapiens, UniProt P18825); assay: Displacement of [3H]RX821002 from human Alpha-2C adrenergic receptor expressed in CHO cells after 30 mins by scintillation counting; format: cell-based
T3 sequence (P18825 whole entry): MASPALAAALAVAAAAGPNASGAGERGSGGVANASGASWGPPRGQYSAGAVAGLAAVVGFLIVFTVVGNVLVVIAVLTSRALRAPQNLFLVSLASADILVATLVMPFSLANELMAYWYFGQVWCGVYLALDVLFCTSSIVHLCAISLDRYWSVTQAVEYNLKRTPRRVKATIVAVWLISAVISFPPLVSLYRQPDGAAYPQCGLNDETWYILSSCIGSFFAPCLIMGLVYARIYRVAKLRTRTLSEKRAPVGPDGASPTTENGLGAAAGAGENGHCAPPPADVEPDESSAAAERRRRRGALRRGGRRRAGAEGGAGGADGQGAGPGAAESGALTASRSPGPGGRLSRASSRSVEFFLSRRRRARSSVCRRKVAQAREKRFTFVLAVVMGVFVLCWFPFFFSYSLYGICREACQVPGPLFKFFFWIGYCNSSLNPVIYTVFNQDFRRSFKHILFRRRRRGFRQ

[6] = molecular target: T4, Alpha-2C adrenergic receptor (Homo sapiens) (UniProt P18825); assay: Antagonist activity at human Alpha-2C adrenergic receptor expressed in CHO cells assessed as inhibition of clonidine-induced extracellular acidification after 30 mins by cytosensor microphysiometry; format: functional, cell-based; how it was run: as §1
T4 sequence (whole entry): T3 sequence (P18825 whole entry)

[7] = molecular target: T5, Alpha-2B adrenergic receptor (Homo sapiens, UniProt P18089); assay: Displacement of [3H]RX821002 from human alpha2B adrenergic receptor expressed in CHO cells after 30 mins by scintillation counting; format: cell-based
T5 sequence (P18089 whole entry): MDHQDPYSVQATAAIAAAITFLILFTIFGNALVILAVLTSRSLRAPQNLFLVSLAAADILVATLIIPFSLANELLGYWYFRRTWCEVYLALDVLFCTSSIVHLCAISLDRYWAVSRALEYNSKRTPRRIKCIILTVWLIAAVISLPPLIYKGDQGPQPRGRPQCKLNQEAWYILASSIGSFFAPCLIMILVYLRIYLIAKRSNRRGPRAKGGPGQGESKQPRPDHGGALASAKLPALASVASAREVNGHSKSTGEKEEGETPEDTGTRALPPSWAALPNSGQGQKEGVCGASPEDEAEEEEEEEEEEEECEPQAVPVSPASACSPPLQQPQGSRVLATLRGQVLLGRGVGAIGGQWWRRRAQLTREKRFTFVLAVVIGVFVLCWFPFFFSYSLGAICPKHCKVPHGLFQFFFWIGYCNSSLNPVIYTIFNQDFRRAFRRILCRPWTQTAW

[8] = molecular target: T6, Alpha-2B adrenergic receptor (Homo sapiens) (UniProt P18089); assay: Antagonist activity at human alpha2B adrenergic receptor expressed in CHO cells assessed as inhibition of clonidine-induced extracellular acidification after 30 mins by cytosensor microphysiometry; format: functional, cell-based; how it was run: as §1
T6 sequence (whole entry): T5 sequence (P18089 whole entry)

[9] = Displacement of [3H]2-BFI from Sprague-Dawley rat I2 imidazoline binding site by liquid scintillation counting
Mus musculus [10] = assay: Potentiation of morphine-induced analgesic activity in CD1 mouse assessed as latency in radiant heat-induced tail flick at 2 mg/kg, ip administered 15 mins prior to morphine measured up to 120 mins; format: functional, organism-based; design: dose 2 mg/kg
How it was run: (§2)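 Male CD-1 mice, 25–35 g. Radiant heat tail-flick: I.R. source aimed at lower third of tail; basal latency (2-3 s) is the mean of two trials 30 min apart. Test agent 1 or 2 mg/kg ip, or distilled water vehicle, given 15 min before morphine 5.0 mg/kg sc or saline. Readings at 30, 60, 90, 120 and 240 min after morphine, as %MPE; 8–10 mice, means ± SEM.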

Mus musculus [11] = assay: Analgesic activity in CD1 mouse assessed as latency in radiant heat-induced tail flick at 5 mg/kg, sc after 30 mins; format: functional, organism-based; design: dose 5 mg/kg; how it was run: as §2
[12] = molecular target: T7, 5-hydroxytryptamine receptor 1A (Homo sapiens, UniProt P08908); assay: Binding affinity to 5HT1A receptor
T7 sequence (P08908 whole entry): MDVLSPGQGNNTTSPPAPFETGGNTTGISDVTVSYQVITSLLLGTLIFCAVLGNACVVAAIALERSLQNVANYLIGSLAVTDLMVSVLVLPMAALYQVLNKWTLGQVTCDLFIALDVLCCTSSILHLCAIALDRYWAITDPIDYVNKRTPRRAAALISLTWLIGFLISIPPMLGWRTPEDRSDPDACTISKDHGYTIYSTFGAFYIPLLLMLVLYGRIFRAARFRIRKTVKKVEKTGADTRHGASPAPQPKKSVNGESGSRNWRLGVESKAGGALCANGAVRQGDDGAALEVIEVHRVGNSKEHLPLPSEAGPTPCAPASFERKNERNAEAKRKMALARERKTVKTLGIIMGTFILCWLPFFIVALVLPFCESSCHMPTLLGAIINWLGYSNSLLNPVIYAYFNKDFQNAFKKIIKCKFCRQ

[13] = molecular target: T8, Alpha-1A adrenergic receptor (Homo sapiens, UniProt P35348); assay: Binding affinity to alpha1A adrenergic receptor
T8 sequence (P35348 whole entry): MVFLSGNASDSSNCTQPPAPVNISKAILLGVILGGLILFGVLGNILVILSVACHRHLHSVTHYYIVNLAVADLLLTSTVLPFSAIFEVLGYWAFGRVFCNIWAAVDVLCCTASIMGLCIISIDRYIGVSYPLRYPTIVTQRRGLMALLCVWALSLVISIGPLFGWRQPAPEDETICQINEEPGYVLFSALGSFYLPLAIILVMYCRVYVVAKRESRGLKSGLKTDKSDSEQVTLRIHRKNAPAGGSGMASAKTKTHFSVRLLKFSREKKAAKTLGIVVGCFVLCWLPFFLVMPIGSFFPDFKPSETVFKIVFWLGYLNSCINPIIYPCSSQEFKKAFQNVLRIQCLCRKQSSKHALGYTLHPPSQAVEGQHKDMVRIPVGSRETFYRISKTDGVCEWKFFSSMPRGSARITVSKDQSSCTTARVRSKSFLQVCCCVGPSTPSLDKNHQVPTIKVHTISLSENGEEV

Mus musculus [14] = assay: Potentiation of morphine-induced analgesic activity in ip dosed CD1 mouse assessed as latency in radiant heat-induced tail flick administered 15 mins prior to morphine in the presence of 2 mg/kg, ip of idazoxan; format: functional; conditions: route intraperitoneal
How it was run: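 CD-1 mice, radiant heat tail-flick. […] Test agent given 15 min before morphine 5.0 mg/kg sc. Latency read after morphine.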

Mus musculus [15] = assay: Antinociceptive activity in CD1 mouse assessed as latency in radiant heat-induced tail flick at 1 mg/kg, ip from 30 to 240 mins; format: functional, organism-based; design: dose 1 mg/kg; how it was run: as §2
Mus musculus [16] = assay: Potentiation of morphine-induced analgesic activity in CD1 mouse assessed as latency in radiant heat-induced tail flick at 1 mg/kg, ip administered 15 mins prior to morphine measured up to 120 mins; format: functional, organism-based; design: dose 1 mg/kg; how it was run: as §2
Mus musculus [17] = assay: Antinociceptive activity in CD1 mouse assessed as latency in radiant heat-induced tail flick at 2 mg/kg, ip from 30 to 240 mins; format: functional, organism-based; design: dose 2 mg/kg; how it was run: as §2
Mus musculus [18] = assay: Potentiation of morphine-induced analgesic activity in CD1 mouse assessed as latency in radiant heat-induced tail flick at 1.250 mg/kg, ip administered 15 mins prior to morphine measured up to 120 mins; format: functional, organism-based; design: dose 1.25 mg/kg
How it was run: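 Male CD-1 mice (25–35 g) were given ip pretreatment in distilled-water vehicle 15 min before morphine 5.0 mg/kg sc or saline. Radiant-heat IR tail-flick was applied to the lower third of the tail. Basal latency (2–3 s) was the mean of two trials 30 min apart. Readings at 30, 60, 90, 120 and 240 min post-morphine were expressed as %MPE. Means ± SEM, 8–10 mice.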

## c1ccc(CCC2=NCCN2)cc1 [PHENYZOLINE]
[1]
  Selectivity ratio: 794
[2]
  pKi: 8.6

## c1ccc([C@@H]2CO[C@H](C3=NCCN3)CO2)cc1 (relative stereo)
[3]
  Ki: > 10 µM
[4]
  pKb: < 5
[5]
  Ki: > 10 µM
[6]
  pKb: < 5
[7]
  Ki: > 10 µM
[8]
  pKb: 5.5

## c1ccc([C@@H]2COC[C@@H](C3=NCCN3)O2)cc1 (relative stereo)
[3]
  Ki: 6.31 µM
[4]
  pKb: < 5
[5]
  Ki: > 10 µM
[6]
  pKb: < 5
[7]
  Ki: > 10 µM
[8]
  pKb: < 5

## c1ccc(C2(c3ccccc3)COCC(C3=NCCN3)O2)cc1 (configuration not stated)
[3]
  Ki: 3.8 µM
[4]
  pKb: 5.37
[5]
  Ki: 6.17 µM
[6]
  pKb: < 5
[7]
  Ki: 4.47 µM
[8]
  pKb: < 5

## c1ccc(C2(c3ccccc3)COC(C3=NCCN3)CO2)cc1 (configuration not stated)
[3]
  Ki: > 10 µM
[4]
  pKb: < 5
[5]
  Ki: 7.41 µM
[6]
  pKb: < 5
[7]
  Ki: 2.82 µM
[8]
  pKb: < 5

## c1ccc([C@@H]2CO[C@@H](C3=NCCN3)CO2)cc1
[3]
  Ki: 0.398 µM
[9]
  pKi: 6.52
[4]
  pKb: 6.4
[5]
  Ki: > 10 µM
[6]
  pKb: < 5
[7]
  Ki: > 10 µM
[8]
  pKb: < 5

## c1ccc2c(c1)OCC(C1=NCCN1)O2 (configuration not stated) [IDAZOXAN]
[2]
  pKi: 8.37
[4]
  pKb: 7.73
Mus musculus [10]
  Activity: inactive
[6]
  pKb: 7.92
[8]
  pKb: 7.16

## CN1CC[C@]23c4c5ccc(O)c4O[C@H]2[C@@H](O)C=C[C@H]3[C@H]1C5
Mus musculus [11]
  Activity: Active

## c1ccc([C@H]2COC[C@@H](C3=NCCN3)O2)cc1 (relative stereo)
[3]
  Ki: 5.37 µM
[4]
  pKb: < 5
[5]
  Ki: > 10 µM
[6]
  pKb: < 5
[7]
  Ki: > 10 µM
[8]
  pKb: 5.18

## c1ccc([C@H]2CO[C@H](C3=NCCN3)CO2)cc1
[3]
  Ki: 7.94 µM
[9]
  pKi: 5.48
[4]
  pKb: < 5
[5]
  Ki: > 10 µM
[6]
  pKb: < 5
[7]
  Ki: > 10 µM
[8]
  pKb: < 5

## c1ccc(C2COC(C3=NCCN3)CO2)cc1 (racemic)
[3]
  Ki: 0.501 µM
[9]
  pKi: 6.35
[12]
  Ki: > 10 µM
[13]
  Ki: > 10 µM
[4]
  pKb: 6.4
[5]
  Ki: > 10 µM
Mus musculus [10]
  Activity: Active
Mus musculus [14]
  Activity: -24%
[6]
  pKb: < 5
[7]
  Ki: > 10 µM
[8]
  pKb: < 5
Mus musculus [15]
  Activity: inactive
Mus musculus [16]
  Activity: Active
Mus musculus [17]
  Activity: inactive

## COC(=O)[C@@H]1[C@H]2C[C@H]3c4[nH]c5ccccc5c4CCN3C[C@@H]2CC[C@@H]1O
Mus musculus [18]
  Activity: inactive
